LYPLA1 counter: LYPLA1 (human) inhibition in PME1 counter-screen. O75608. recombinant LYPLA1, FP-Rh probe fluorescence polarization. inhibition, % at 5.9 µM. 320,000 compounds, 0.16% hits. AID 2174;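 active = inhibition above the mean of all tested compounds plus 3 SD, set per campaign, cut at about 14% in these data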;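 note: inhibitors block serine hydrolase probe labeling of LYPLA1 so polarization falls; 0% = enzyme with DMSO and 100% = wells lacking LYPLA1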
proCasp7 act: counter-screen: procaspase-7 (human) activation; P55210; recombinant procaspase-7, Ac-DEVD-pNA absorbance 405 nm; D23A/D198A/D206A triple mutant, cannot self-cleave; scale: DMSO 0, 5 µM enzyme 100; activation, % at 8.5 µM; 330,000 compounds, 0.093% hits; AID 463210;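 active = percent activation above the screen-wide mean plus 3 SD, cut at about 25% in these data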
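Material: Procaspase-7 triple mutant (PC-7 D3A) | Quantity: 2 µM procaspase-7 mutant as dispensed | Reagent: DEVD-pNA substrate | Times: 1 h preincubation, 2 h reaction | Technique: 405 nm absorbance of p-nitroaniline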
proCasp3 act: activates human procaspase-3; P42574; recombinant procaspase-3 D3A, Ac-DEVD-pNA absorbance 405 nm; activation, % at 8.5 µM; 330,000 compounds, 0.11% hits;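 active = activation above the mean of all tested compounds plus 3 SD, cut at about 21% in these data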;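 note: 0% = DMSO alone and 100% = DMSO wells spiked with extra 5 µM PC-3 D3A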
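Assay system: Autoprocessing-dead procaspase-3 D3A mutant enzyme; also added: Ac-DEVD-pNA; doses: one concentration, 8.5 µM nominal, 0.8% DMSO; times: 1 h compound preincubation, 2 h substrate hydrolysis at 25 °C; technique: 405 nm absorbance of p-nitroaniline, reads at 0 and 120 min; measure: % activation between DMSO and enzyme-spiked controls; repeats: single replicate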
PREPL inh: inhibitors of human prolyl oligopeptidase-like enzyme PREPL; recombinant PREPL, fluorescence polarization activity-based probe; inhibition, % at 5.96 µM; 320,000 compounds, 0.68% hits; AID 2751; in the data active = inhibition above about 43%;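 note: 0% = enzyme with DMSO and 100% = wells lacking enzyme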
Target sequence (Q4J6C6 whole entry, looked up): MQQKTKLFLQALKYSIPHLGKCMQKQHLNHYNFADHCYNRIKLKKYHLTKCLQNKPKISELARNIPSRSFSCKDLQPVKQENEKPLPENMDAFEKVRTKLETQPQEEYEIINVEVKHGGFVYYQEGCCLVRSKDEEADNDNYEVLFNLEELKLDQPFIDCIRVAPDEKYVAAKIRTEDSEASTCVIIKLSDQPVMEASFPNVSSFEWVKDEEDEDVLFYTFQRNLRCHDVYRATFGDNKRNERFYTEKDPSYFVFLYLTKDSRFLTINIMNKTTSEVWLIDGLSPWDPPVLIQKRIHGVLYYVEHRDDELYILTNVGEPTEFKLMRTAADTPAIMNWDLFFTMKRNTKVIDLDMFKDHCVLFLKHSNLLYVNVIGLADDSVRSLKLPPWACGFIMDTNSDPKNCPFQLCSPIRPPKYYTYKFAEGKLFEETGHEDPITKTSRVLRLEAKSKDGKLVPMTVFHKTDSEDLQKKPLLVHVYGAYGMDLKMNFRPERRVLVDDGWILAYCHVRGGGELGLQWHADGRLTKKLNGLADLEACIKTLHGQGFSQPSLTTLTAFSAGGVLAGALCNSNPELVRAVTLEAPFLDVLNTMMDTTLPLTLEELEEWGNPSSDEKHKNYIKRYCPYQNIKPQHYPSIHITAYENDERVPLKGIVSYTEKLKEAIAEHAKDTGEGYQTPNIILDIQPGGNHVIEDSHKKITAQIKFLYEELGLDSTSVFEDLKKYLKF
LYPLA2 counter: blocks human lysophospholipase 2, a PME1 counter-screen | O95372 | recombinant LYPLA2, FP-Rh probe fluorescence polarization | inhibition, % at 5.9 µM | 320,000 compounds, 0.38% hits;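 active = inhibition above the screen-wide mean plus 3 SD, limit set per campaign, cut at about 26% in these data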;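 note: 0% = LYPLA2 with DMSO and 100% = wells lacking LYPLA2 enzyme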
PC3 D3A act: activates human procaspase-3, dual activator counter-screen; shares compounds with proCasp7 act; recombinant PC-3 D3A, Ac-DEVD-pNA absorbance 405 nm; aspartates 9, 28, 175 changed to alanine; 100% = enzyme control; activation, % at 8.5 µM; 290 tested, under 10 active; AID 493114;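 active = mean percent activation across triplicates above a set limit taken from the earlier primary procaspase-3 screen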;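 note: 0% = DMSO wells and 100% = DMSO wells with 5 µM added PC-3 D3A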
PC7 dual conf: activates human procaspase-7, confirming dual procaspase activators. shares compounds with proCasp7 act. recombinant procaspase-7, Ac-DEVD-pNA absorbance 405 nm; D23A/D198A/D206A mutant that cannot self-cleave. activation, % at 8.5 µM. 290 tested, under 10 active. AID 493115;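 active = mean activation above a set limit carried over from the earlier primary screen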;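 note: 0% = DMSO only and 100% = DMSO with added 5 µM PC-7 enzyme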
An asterisk follows results filed as active; x = no result given. Compounds with a hit are over-represented: about 1% of the library has one in this group of screens.

SMILES	LYPLA1 counter	proCasp7 act	proCasp3 act	PREPL inh	LYPLA2 counter	PC3 D3A act	PC7 dual conf
CC(=O)c1cc(CN2C(=O)CCC2=O)cs1	0.6	-6.8	8.7	4.3	2.2	x	x
CCN1C(=O)N/C(=C/c2ccc(Sc3ccc(C)cc3)o2)C1=O	3.6	70.5*	37.8*	-3.9	-7.2	-26.1	-25.6
COc1ccccc1CNC(=O)COc1ccc(C)cc1	4.7	-5.2	3.6	-6.5	5.1	x	x
CCCCn1c(N)c(N(CC(C)C)C(=O)c2ccc(OCC3CCCO3)cc2)c(=O)[nH]c1=O (stereo not given)	-1.2	4.2	-14.6	-0.1	-0.2	x	x
CCCNC(=O)C(=O)N/N=C/c1cccs1	0.0	-3.5	-3.1	0.4	1.8	x	x
O=C(CCC(=O)N(CC(=O)NC1CCCC1)Cc1ccccc1)Nc1nccs1	-1.6	101.3*	1.7	1.6	-6.0	1.6	0.6
CCCCN1C(N)=NC[C@@H]1Cc1ccc(O)cc1	3.1	1.2	8.2	7.7	1.0	x	x
COC(=O)C1=C(C)NC(C)=C(C(=O)OC)C1C(=O)OCCN1C(=O)c2ccccc2C1=O	-3.8	44.4*	-13.0	5.7	-1.4	1.6	-0.1
O=c1cc(CN2CCN(C/C=C/c3ccccc3)CC2)c2cc(O)c(-c3ccccc3)cc2o1	-2.0	-3.3	1.1	-17.9	3.3	x	x
CCCCCC1CCC(C(=O)NNC(=S)NCC)CC1 (stereo not given)	2.0	9.7	-6.5	14.8	10.6	x	x
Cc1ccc2c(n1)sc1c(-c3ccccc3)c(C#N)c(N)nc12	2.5	44.1*	79.0*	-0.4	-0.8	-30.0	-35.8
CC(C)c1ccc(N=Cc2c(O)c3ccccc3oc2=O)cc1	-1.8	29.8*	21.8*	-8.0	-7.2	-28.7	-34.1
COC(=O)c1cc(=O)n2c(sc3ccccc32)c1C#N	2.9	26.2*	19.2	2.0	2.4	-28.7	-35.4
CSc1ccccc1NC(=O)c1cc2c(=O)n3ccccc3nc2s1	-1.8	38.5*	-5.6	5.0	0.2	-29.1	-34.6
Cc1cc(C)cc(C(=O)N2CCC(CCC(=O)NC3CC3)CC2)c1	3.0	0.6	3.4	-1.0	3.6	x	x
N#CCNC(=O)c1nn2c(C(F)(F)F)cc(-c3ccccc3)nc2c1Br	-0.4	25.9*	-10.2	-5.8	-4.9	0.0	1.3
[O-][n+]1ccc(C(O)c2ccccc2)cc1 (stereo not given)	2.2	9.3	3.6	12.8	4.0	x	x
O=C(NCCCN1CCOCC1)c1ccc(/C=C2\Oc3ccccc3N(Cc3ccccc3F)C2=O)cc1	-11.1	49.6*	22.3*	-76.6	-8.9	-29.3	-35.7
Cc1ccc(Cl)cc1C1=CC(=O)C[C@H](c2ccc(F)cc2)C1	-1.2	26.9*	2.6	-7.8	-1.0	-0.3	-0.1
Cc1ccc(S(=O)(=O)c2cc(C#N)c(=O)[nH]c2N)cc1	1.0	28.2*	14.4	4.0	3.8	-28.4	-34.9
CC(=O)Nc1ccc(Nc2nc(-c3sc(C)nc3C)cs2)cc1	4.6	-6.1	3.0	14.9	5.3	x	x
COc1cc(/C=C2/C(=N)N3C(=NC2=O)SN=C3S(=O)(=O)C(C)C)ccc1OC(=O)c1ccco1	-3.2	9.6	-9.1	38.3	2.4	x	x
COC(=O)c1ccc(OC(=O)CS(=O)c2ccccc2[N+](=O)[O-])cc1 (stereo not given)	1.2	-4.4	5.0	11.3	-1.9	x	x
Cc1ccccc1-c1nc(CN2CCC(C(=O)N3CCC(C(N)=O)CC3)CC2)c(C)o1	-3.6	17.7	0.3	37.9	3.0	x	x
NS(=O)(=O)c1ccc(N2N=C(c3ccccc3)CC2c2cccc(Br)c2)cc1 (stereo not given)	x	32.0*	29.0*	x	x	-30.6	-34.5
SMILES	LYPLA1 counter	proCasp7 act	proCasp3 act	PREPL inh	LYPLA2 counter	PC3 D3A act	PC7 dual conf
COc1ccc2c(-c3ccc(S(N)(=O)=O)cc3)c(-c3ccc(S(C)(=O)=O)cc3)sc2c1	x	43.7*	23.2*	20.1	x	-27.9	-37.7
Cc1ccc(C(=O)N/N=C\c2ccc(Br)o2)o1	0.5	5.7	-1.3	1.9	-0.4	x	x
NC(=O)c1c(NC(=O)c2ccccc2)sc2c1CCC2	-1.6	-31.1	-21.7	12.1	6.7	x	x
N#Cc1ccc(Cl)cc1NC(=O)COC(=O)c1cccc(S(=O)(=O)N2CCOCC2)c1	1.6	-7.1	1.7	11.3	2.6	x	x
Cc1[nH]nc2c1C(c1c[nH]c3ccccc13)C(C#N)=C(N)O2 (stereo not given)	1.4	29.4*	18.5	-0.4	1.4	20.9	13.8
O=C(NCc1ccco1)/C(=C\c1ccc(F)cc1)NC(=O)c1ccco1	-3.6	-13.5	-15.4	13.3	-5.5	x	x
Cn1nc(N)c2c(-c3ccc(Cl)cc3)c(C#N)c(N)nc21	2.2	-10.1	-1.6	5.4	-1.8	x	x
O=C1Nc2ccccc2O/C1=C\c1ccccc1Br	-2.9	29.3*	36.4*	-13.7	2.8	-19.8	-23.2
CN(CC(=O)Nc1ccccc1Cl)C(=O)c1cccc(S(=O)(=O)N2CCN(c3ccc(F)cc3)CC2)c1	1.3	5.2	1.3	-93.1	1.1	x	x
CCN(CC)c1ccc(-c2c(C#N)c(N)nc(OC)c2C#N)cc1	0.4	27.0*	60.0*	17.0	-4.2	-27.2	-34.8
CCOc1ccc(N2C(=O)CC(Cc3ccc(Br)cc3)C2=O)cc1 (stereo not given)	-1.9	80.9*	7.9	-4.6	-3.0	1.8	2.2
CC1=Nc2cc(C(=O)NCCN3CCOCC3)ccc2Sc2c(C)ccc(C)c21	-2.2	2.1	7.9	-21.9	-2.7	x	x
COc1ccc([C@H]2CC(=O)C=C(c3cc(Cl)ccc3C)C2)cc1	1.0	8.0	-4.0	-9.9	5.7	x	x
COc1cc(-n2c(=O)c3ccccc3n(Cc3cccnc3)c2=O)cc(OC)c1OC	5.1	26.8*	-7.0	2.9	-2.2	1.8	1.4
Cc1cccc(C2=NN(c3ccccc3)[C@H](CO)[C@H]2c2ccccc2)c1	x	34.6*	20.3	x	x	-30.5	-34.4
COc1ccnc(-n2cccc2C=O)c1C#N	-0.9	0.2	-3.9	-2.8	-4.8	x	x
COc1ccc(C(=O)N/N=C/c2ccc(N(C)c3ccccc3)cc2)cc1	-7.4	43.6*	41.0*	38.4	-6.6	-28.5	-37.5
CCOC(=O)Cc1nc2ccccc2[nH]1	-1.1	78.5*	20.6	10.0	2.5	2.9	-0.8
Cc1cc(NC(=O)CSc2nnc3c(C)cc4c(C)ccc(C)c4n23)no1	-0.9	9.9	8.5	-1.8	-1.1	x	x
Cc1cc(C)n(CC(=O)Nc2cccc(C(F)(F)F)c2)n1	3.8	-2.6	-2.4	3.5	10.1	x	x

From PubChem
